Here are results for 17 compounds from ChEMBL document CHEMBL1135509 (J Med Chem, 2002).

In assay [1] the target is Sodium-dependent serotonin transporter (Rattus norvegicus, UniProt P31652). The assay can be described thus: Inhibition of high affinity uptake of [3H]5-HT by serotonin transporter in nerve endings obtained from rat brain. The method in brief: (§1)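 Reuptake inhibition reported as Ki; values are mean ± standard error of at least three experiments.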
For assay [2], the target named is T1, Sodium-dependent dopamine transporter (Rattus norvegicus, UniProt P23977). The assay is described as follows: Inhibition of high affinity uptake of [3H]-DA by dopamine transporter in nerve endings obtained from rat brain. In outline:
as §1

In assay [3] the target is Monoamine transporters; Norepinephrine & serotonin (Rattus norvegicus) (UniProt P31652+Q9WTR4). The assay is described as follows: Ratio of Ki at norepinephrine transporter and Ki at 5-HT transporter. It counts as protein assay. The method in brief:
(§2)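 Selectivity ratio calculated from Ki values measured in the monoamine reuptake assays, each Ki being the mean ± standard error of at least three experiments.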

Assay [4] deals with Monoamine transporters; serotonin & dopamine (Rattus norvegicus) (UniProt P31652+P23977). The assay is described as follows: Ratio of Ki at 5-HT transporter and Ki at dopamine transporter. It counts as protein assay. The method in brief:
as §2

The target of assay [5] is Monoamine transporters; Norepininephrine & dopamine (Rattus norvegicus) (UniProt P23977+Q9WTR4). The assay can be described thus: Ratio of Ki at norepinephrine transporter and Ki at dopamine transporter. It counts as protein assay. In outline:
as §2

Assay [6] has as its target Norepinephrine transporter (Rattus norvegicus, UniProt Q9WTR4). The assay can be described thus: Inhibition of high affinity uptake of [3H]NE by norepinephrine transporter in nerve endings obtained from rat brain. In outline: as §1
Assay [7] deals with T1, Sodium-dependent dopamine transporter. The assay can be described thus: 373 Ability to inhibit high affinity uptake of [3H]DA using rat nerve endings obtained from brain regions enriched in dopamine transporter. In outline:
as §1

Sequence of Sodium-dependent serotonin transporter (P31652 whole entry): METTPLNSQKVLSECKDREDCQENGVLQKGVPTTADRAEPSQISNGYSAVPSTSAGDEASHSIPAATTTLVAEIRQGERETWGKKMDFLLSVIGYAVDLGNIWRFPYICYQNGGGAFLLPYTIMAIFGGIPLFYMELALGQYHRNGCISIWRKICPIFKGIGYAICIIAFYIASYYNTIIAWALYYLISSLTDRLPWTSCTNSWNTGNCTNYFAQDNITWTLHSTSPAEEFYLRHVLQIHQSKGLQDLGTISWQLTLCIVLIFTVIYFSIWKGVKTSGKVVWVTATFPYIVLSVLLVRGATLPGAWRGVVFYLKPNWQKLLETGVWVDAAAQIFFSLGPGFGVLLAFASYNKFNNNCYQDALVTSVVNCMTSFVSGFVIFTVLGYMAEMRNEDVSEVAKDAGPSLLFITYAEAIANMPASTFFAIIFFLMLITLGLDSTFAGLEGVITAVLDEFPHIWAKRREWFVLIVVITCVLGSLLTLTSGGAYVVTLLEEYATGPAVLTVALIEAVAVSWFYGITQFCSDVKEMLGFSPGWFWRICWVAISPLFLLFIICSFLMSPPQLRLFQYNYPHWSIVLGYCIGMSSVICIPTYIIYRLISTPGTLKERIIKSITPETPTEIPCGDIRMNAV
Sequence of Norepinephrine transporter (Q9WTR4 whole entry): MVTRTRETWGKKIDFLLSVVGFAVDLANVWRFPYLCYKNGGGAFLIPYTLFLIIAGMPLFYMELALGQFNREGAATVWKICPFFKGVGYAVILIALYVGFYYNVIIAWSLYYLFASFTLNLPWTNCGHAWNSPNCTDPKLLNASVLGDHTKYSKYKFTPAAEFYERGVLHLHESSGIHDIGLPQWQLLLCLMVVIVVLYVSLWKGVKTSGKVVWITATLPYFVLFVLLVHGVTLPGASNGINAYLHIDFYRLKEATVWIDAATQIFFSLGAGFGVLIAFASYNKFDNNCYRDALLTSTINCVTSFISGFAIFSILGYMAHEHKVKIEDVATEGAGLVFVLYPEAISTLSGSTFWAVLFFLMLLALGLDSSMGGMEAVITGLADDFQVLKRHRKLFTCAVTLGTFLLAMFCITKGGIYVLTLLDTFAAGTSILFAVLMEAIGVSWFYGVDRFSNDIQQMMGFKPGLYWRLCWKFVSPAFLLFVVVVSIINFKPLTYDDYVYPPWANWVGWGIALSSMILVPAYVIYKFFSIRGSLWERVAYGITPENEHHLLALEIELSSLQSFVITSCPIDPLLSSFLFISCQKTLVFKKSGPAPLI
T1 sequence (P23977 whole entry): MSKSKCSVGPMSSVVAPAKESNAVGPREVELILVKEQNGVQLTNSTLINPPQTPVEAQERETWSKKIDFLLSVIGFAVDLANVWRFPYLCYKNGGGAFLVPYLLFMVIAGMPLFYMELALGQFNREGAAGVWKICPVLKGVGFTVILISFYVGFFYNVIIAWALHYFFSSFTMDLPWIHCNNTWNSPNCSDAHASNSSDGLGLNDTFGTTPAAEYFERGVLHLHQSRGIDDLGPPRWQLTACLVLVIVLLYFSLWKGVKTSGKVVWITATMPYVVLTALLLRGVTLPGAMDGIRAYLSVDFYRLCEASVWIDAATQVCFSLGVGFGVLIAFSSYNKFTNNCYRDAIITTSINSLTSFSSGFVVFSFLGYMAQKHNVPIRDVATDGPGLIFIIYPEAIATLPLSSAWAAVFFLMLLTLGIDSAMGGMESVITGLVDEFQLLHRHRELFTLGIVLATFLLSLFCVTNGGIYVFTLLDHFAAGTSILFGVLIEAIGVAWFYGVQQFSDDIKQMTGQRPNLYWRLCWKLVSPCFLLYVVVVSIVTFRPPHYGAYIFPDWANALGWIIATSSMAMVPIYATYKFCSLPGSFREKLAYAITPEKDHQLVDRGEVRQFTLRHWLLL
Sequence of Monoamine transporters; serotonin & dopamine (Rattus norvegicus) (P23977 whole entry, looked up): as the sequence (P23977 whole entry) above
Sequence of Monoamine transporters; serotonin & dopamine (Rattus norvegicus) (P31652 whole entry, looked up): as the sequence (P31652 whole entry) above

With `COC(=O)C1CNCC[C@@H]1c1ccc(Cl)cc1` (some centres not stated), the Ki (as a rule, a dissociation constant, usually derived from enzyme kinetics or from competition with a known ligand) is 434 nM in assay [1], 279 nM in assay [2] and 7.9 nM in assay [6]. Also, the Ratio amounted to 0.02 in assay [3], 1.56 in assay [4] and 0.03 in assay [5].

For `COC(=O)C1CN(C(C)=O)CC[C@@H]1c1ccc(Cl)cc1` (some centres not stated), the Ki in assay [1], in assay [2] and in assay [6] was > 10000 nM in each case.

In the case of `Cc1noc(C2CNCC[C@@H]2c2ccc(Cl)cc2)n1` (some centres not stated), the inhibitory constant (Ki) is 373 nM in assay [1], 34 nM in assay [6] and 189 nM in assay [7]. Besides, the Ratio was found to be 0.09 in assay [3], 1.97 in assay [4] and 0.18 in assay [5].

On to `COC(=O)C1CN(CCC(c2ccccc2)c2ccccc2)CC[C@@H]1c1ccc(Cl)cc1` (some centres not stated), for which the Ki in assay [1] turned out to be 2690 nM; in assay [2], 4290 nM; in assay [6] it was 4340 nM. Also, the Ratio in assay [3] was determined as 1.61; in assay [4] it was 0.63; in assay [5] it was 1.01.

With `COC(=O)C1CN(CCCCl)CC[C@@H]1c1ccc(Cl)cc1` (some centres not stated), the results for the inhibition constant (Ki) in assay [1], in assay [2] and in assay [6] were > 10000 nM, 3150 nM and 441 nM, respectively. Besides, the Ratio in assay [3] is < 0.04; in assay [4], > 3.17; in assay [5], 0.14.

`COC(=O)[C@@H]1CN(CCc2ccccc2)CC[C@@H]1c1ccc(Cl)cc1`: the inhibition constant (Ki) turned out to be 1880 nM in assay [1], 1020 nM in assay [2] and 233 nM in assay [6]. The Ratio in assay [3] was 0.12; in assay [4], 1.84; in assay [5] it was 0.23.

Consider `CCOC(=O)CCN1CC[C@H](c2ccc(Cl)cc2)C(C(=O)OC)C1` (some centres not stated), for which the Ki in assay [1] is > 10000 nM; in assay [2] it was > 10000 nM; in assay [6], 2100 nM. Further, the Ratio in assay [3] and in assay [5] was < 0.21 throughout.

As for `COC(=O)[C@@H]1CN(Cc2ccccc2)CC[C@@H]1c1ccc(Cl)cc1`, the Ki in assay [1] stood at 2190 nM; in assay [2], 3280 nM; in assay [6] it was 2980 nM. Moreover, the Ratio amounted to 1.36 in assay [3], 0.67 in assay [4] and 0.91 in assay [5].

Take `COC(=O)C1CN(S(=O)(=O)c2ccccc2)CC[C@@H]1c1ccc(Cl)cc1` (some centres not stated): the values for the Ki in assay [1] and in assay [6] were 36100 nM and 16100 nM, respectively. In addition, the Ratio is 0.45 in assay [3], 1.85 in assay [4] and 0.83 in assay [5].

With `COC(=O)[C@H]1CN(CCc2ccccc2)CC[C@@H]1c1ccc(Cl)cc1`, the inhibition constant Ki is 2890 nM in assay [1], 1080 nM in assay [2] and 142 nM in assay [6]. Moreover, the Ratio came to 0.05 in assay [3], 2.68 in assay [4] and 0.13 in assay [5].

Take `COC(=O)C1CN(CCCF)CC[C@@H]1c1ccc(Cl)cc1` (some centres not stated): the Ki in assay [1] is > 10000 nM; in assay [2], 4280 nM; in assay [6], 335 nM. Further, the figures for the Ratio in assay [3], in assay [4] and in assay [5] were < 0.03, > 2.3 and 0.08, respectively.

On to `Cc1noc(C2CN(C)CC[C@@H]2c2ccc(Cl)cc2)n1` (some centres not stated), for which the Ki in assay [1] stood at 5960 nM; in assay [2], 187 nM; in assay [6] it was 256 nM. The Ratio in assay [3] turned out to be 0.04; in assay [4], 31.8; in assay [5], 1.37.

Turning to `COC(=O)C1CN(C(C)C)CC[C@@H]1c1ccc(Cl)cc1` (some centres not stated), the figures for the Ki in assay [1], in assay [2] and in assay [6] were 3740 nM, 6980 nM and 1840 nM, respectively. The Ratio turned out to be 0.49 in assay [3], 0.54 in assay [4] and 0.26 in assay [5].

Turning to `COC(=O)C1CN(CCCc2ccccc2)CC[C@@H]1c1ccc(Cl)cc1` (some centres not stated), the inhibitory constant (Ki) in assay [1] is 3270 nM; in assay [2] it was 810 nM; in assay [6] it was 488 nM. Further, the Ratio in assay [3] was determined as 0.15; in assay [4], 4.04; in assay [5] it was 0.6.

Turning to `OCC1CNCC[C@@H]1c1ccc(Cl)cc1` (some centres not stated), the figures for the Ki in assay [1], in assay [2] and in assay [6] were 239 nM, 836 nM and 69 nM, respectively. For the same compound, the Ratio is 0.29 in assay [3], 0.29 in assay [4] and 0.08 in assay [5].

For the compound `CN1CC[C@H](c2ccc(Cl)cc2)[C@@H](CO)C1`, the Ki amounted to 1550 nM in assay [1], 497 nM in assay [2] and 198 nM in assay [6]. The Ratio in assay [3] is 0.13; in assay [4], 3.12; in assay [5] it was 0.4.

Turning to `COC(=O)C1CN(Cc2ccc(O)cc2)CC[C@@H]1c1ccc(Cl)cc1` (some centres not stated), the Ki in assay [1] came to 2650 nM; in assay [2], 1620 nM; in assay [6] it was 1080 nM. Moreover, the Ratio turned out to be 0.41 in assay [3], 1.64 in assay [4] and 0.67 in assay [5].
